Measured values as given in ChEMBL document CHEMBL1151758, “Synthesis of polyfluoro ketones for selective inhibition of human phospholipase A2 enzymes” (J Med Chem, 2008).

Legend:
[1] = target: T1, Cytosolic phospholipase A2 (Homo sapiens) (UniProt P47712); test: Inhibition of human group 4A cPLA2 at 0.091 mol fraction by mixed micelle-based assay
T1 sequence (whole entry): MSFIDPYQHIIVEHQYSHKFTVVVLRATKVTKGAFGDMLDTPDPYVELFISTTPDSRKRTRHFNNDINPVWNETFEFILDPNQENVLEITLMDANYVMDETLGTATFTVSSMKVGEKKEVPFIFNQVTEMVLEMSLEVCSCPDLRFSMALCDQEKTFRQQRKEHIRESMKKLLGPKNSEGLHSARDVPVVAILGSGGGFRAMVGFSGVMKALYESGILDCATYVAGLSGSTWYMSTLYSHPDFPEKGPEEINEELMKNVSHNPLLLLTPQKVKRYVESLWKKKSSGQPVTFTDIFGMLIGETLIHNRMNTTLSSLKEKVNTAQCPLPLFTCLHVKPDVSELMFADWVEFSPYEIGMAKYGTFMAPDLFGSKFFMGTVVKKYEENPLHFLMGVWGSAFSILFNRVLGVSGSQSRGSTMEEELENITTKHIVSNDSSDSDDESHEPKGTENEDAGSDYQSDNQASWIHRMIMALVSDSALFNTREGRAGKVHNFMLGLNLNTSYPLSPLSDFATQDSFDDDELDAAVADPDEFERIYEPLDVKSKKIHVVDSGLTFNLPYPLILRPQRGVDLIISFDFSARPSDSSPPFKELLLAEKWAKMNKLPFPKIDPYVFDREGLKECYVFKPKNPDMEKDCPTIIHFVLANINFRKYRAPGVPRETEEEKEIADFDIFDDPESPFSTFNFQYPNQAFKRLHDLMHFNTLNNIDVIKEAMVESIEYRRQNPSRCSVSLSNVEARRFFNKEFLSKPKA
Summary of the method: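 Modified Dole assay, radiolabel release. Buffer: 100 mM HEPES pH 7.5, 90 μM CaCl2, 2 mM DTT, 0.1 mg/ml BSA. Percent inhibition measured with inhibitor at 0.091 mole fraction of the total substrate interface.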

[2] = target: T2, 85/88 kDa calcium-independent phospholipase A2 (Homo sapiens) (UniProt O60733); test: Inhibition of human group 6A iPLA2 at 0.091 mol fraction by mixed micelle-based assay
T2 sequence (whole entry): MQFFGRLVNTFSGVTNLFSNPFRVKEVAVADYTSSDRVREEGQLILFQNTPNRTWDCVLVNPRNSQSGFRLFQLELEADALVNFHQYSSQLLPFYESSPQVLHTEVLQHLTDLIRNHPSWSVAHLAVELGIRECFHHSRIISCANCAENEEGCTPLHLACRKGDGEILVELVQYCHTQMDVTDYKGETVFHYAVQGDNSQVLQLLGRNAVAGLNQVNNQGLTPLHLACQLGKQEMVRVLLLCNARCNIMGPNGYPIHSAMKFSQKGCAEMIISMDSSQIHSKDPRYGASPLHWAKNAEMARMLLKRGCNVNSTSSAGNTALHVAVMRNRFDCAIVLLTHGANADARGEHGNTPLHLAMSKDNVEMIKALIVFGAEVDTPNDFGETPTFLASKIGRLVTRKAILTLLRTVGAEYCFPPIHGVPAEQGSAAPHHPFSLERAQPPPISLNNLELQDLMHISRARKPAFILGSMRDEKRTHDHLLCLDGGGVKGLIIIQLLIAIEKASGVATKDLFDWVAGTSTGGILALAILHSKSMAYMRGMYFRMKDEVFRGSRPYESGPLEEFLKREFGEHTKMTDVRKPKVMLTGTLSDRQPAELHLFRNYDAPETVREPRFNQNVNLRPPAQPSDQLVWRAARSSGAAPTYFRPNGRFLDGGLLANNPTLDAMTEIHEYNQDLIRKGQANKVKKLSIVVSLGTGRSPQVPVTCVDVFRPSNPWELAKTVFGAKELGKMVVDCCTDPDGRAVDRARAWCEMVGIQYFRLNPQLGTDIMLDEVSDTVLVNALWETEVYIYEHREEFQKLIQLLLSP
Summary of the method: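 Modified Dole assay. Buffer: 200 mM HEPES pH 7.0, 1 mM ATP, 2 mM DTT, 0.1 mg/ml BSA. Percent inhibition read with inhibitor at 0.091 mole fraction of the total substrate interface.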

[3] = target: T3, Phospholipase A2 group V (Homo sapiens) (UniProt P39877); test: Inhibition of human group 5 sPLA2 at 0.091 mol fraction by mixed micelle-based assay
T3 sequence (whole entry): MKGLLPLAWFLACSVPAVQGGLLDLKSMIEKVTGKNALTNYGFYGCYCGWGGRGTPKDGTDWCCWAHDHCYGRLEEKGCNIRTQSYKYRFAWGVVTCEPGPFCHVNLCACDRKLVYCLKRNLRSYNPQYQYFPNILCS
Summary of the method: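 Modified Dole assay. Inhibitor present at 0.091 mole fraction of the total substrate interface; percent inhibition recorded.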

[4] = target: T2, 85/88 kDa calcium-independent phospholipase A2 (Homo sapiens); test: Inhibition of human group 6A iPLA2 by mixed micelle-based assay
Summary of the method: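 Modified Dole assay. Buffer: 200 mM HEPES pH 7.0, 1 mM ATP, 2 mM DTT, 0.1 mg/ml BSA. XI(50) is the inhibitor mole fraction in the total interface causing 50% inhibition. It was estimated for compounds exceeding 90% inhibition at 0.091 mole fraction.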

[5] = target: T1, Cytosolic phospholipase A2 (Homo sapiens); test: Inhibition of human group 4A cPLA2 by mixed micelle-based assay
Summary of the method: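 Buffer: 100 mM HEPES pH 7.5, 90 μM CaCl2, 2 mM DTT, 0.1 mg/ml BSA. XI(50) is the inhibitor mole fraction in the total substrate interface that gives 50% inhibition. It was estimated for compounds giving >90% inhibition at 0.091 mole fraction.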

[6] = target: T3, Phospholipase A2 group V (Homo sapiens); test: Inhibition of human group 5 sPLA2 by mixed micelle-based assay
Summary of the method: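 Modified Dole assay. XI(50) is the inhibitor mole fraction of the total interface that halves activity. It was estimated only where inhibition at 0.091 mole fraction exceeded 90%.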

For `O=C(CCCCc1ccccc1)C(F)(F)C(F)(F)F`, the inhibition [1] was under 25%, the inhibition [2] was 98% and the inhibition [3] was 28%. The XI50 [4] was 0.0073.
`O=C(CCc1ccc(OCc2ccccc2)cc1)C(F)(F)F` showed an inhibition [1] of 88%, an inhibition [2] of 71% and an inhibition [3] of 49%.
`CCCCCCOc1ccc(CCC(=O)C(F)(F)F)cc1` was tested, and the inhibition [1] was 91%, the inhibition [2] was 85% and the inhibition [3] was 82%. It also gave an XI50 [5] of 0.0199 and an XI50 [4] of 0.0328.
`O=C(CCCCc1ccccc1)C(F)(F)F` showed an inhibition [1] of 38%, an inhibition [2] of 96% and an inhibition [3] of under 25%. It also gave an XI50 [4] of 0.0096.
Work on `CCCCCCOc1ccc(CCC(=O)C(F)(F)C(F)(F)F)cc1` yielded an inhibition [1] of 73%, an inhibition [2] of 95% and an inhibition [3] of 86%. The XI50 [4] was 0.0075.
Work on `CCCCCCCCCCCCCCCC(=O)C(F)(F)F` yielded an inhibition [1] of 96%, an inhibition [2] of 92% and an inhibition [3] of 79%. For the same compound, the XI50 [5] was 0.0223 and the XI50 [4] was 0.0195.
For `CCCCCCCCCCOc1ccc(CCCCC(=O)C(F)(F)F)cc1`, the inhibition [1] was 95%, the inhibition [2] was 94% and the inhibition [3] was 84%. For the same compound, the XI50 [5] was 0.0116 and the XI50 [4] was 0.0166.
Work on `OC(O)(C(F)(F)F)C(F)(F)CCCc1ccccc1` yielded an inhibition [1] of 27%, an inhibition [2] of 49% and an inhibition [3] of 59%.
Work on `O=C(CCCCCc1ccccc1)C(F)(F)C(F)(F)F` yielded an inhibition [1] of 56%, an inhibition [2] of 98% and an inhibition [3] of 46%. The XI50 [4] was 0.0065.
`CCCCCCCCCCCCCCC(F)C(=O)C(F)(F)F` (stereo not drawn) showed an inhibition [1] of 94%, an inhibition [2] of 93% and an inhibition [3] of 86%. For the same compound, the XI50 [5] was 0.0167, the XI50 [4] was 0.0011 and the XI50 [6] was 0.0236.
`O=C(CCCCCc1ccccc1)C(F)(F)F` was tested, and the inhibition [1] was 62%, the inhibition [2] was 96% and the inhibition [3] was 48%. The XI50 [4] was 0.0025.
For `CCCCCCCCCCOc1ccc(CCC(=O)C(F)(F)F)cc1`, the inhibition [1] was 96%, the inhibition [2] was 94% and the inhibition [3] was 80%. For the same compound, the XI50 [5] was 0.0156 and the XI50 [4] was 0.0208.
`CCCCCCCCCCCCCCCC(=O)C(F)(F)C(F)(F)F` was tested, and the inhibition [1] was under 25%, the inhibition [2] was 50% and the inhibition [3] was 43%.
For `O=C(CCCCCCc1ccccc1)C(F)(F)C(F)(F)F`, the inhibition [1] was 65%, the inhibition [2] was 98% and the inhibition [3] was 75%. For the same compound, the XI50 [4] was 0.0065.
`CCCCCCOc1ccc(CCCCC(=O)C(F)(F)F)cc1` was tested, and the inhibition [1] was 92%, the inhibition [2] was 91% and the inhibition [3] was 86%. For the same compound, the XI50 [5] was 0.0098 and the XI50 [4] was 0.0169.
`O=C(CCCCCCc1ccccc1)C(F)(F)F` showed an inhibition [1] of 68%, an inhibition [2] of 99% and an inhibition [3] of 53%. The XI50 [4] was 0.0018.
